According to article PMC9276175 (Medicine, 2022):

How the values were obtained:
[1] = biological target: HDAC3 (Homo sapiens, UniProt O15379); assay: Enzymatic HDAC fluorogenic assay, HDAC3; assay type: biochemical
[2] = tested on: MDA-MB-231 cells; assay: Assessment of cell morphology; assay type: cell-based, human; conditions: 24 hours, dose-dependent, most significant at 300 to 500 μM
[3] = tested on: MDA-MB-231 cells; assay: Western blot of acetylation status and HDAC expression; assay type: cell-based, human; conditions: 24 hours
Outline: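 MDA-MB-231 cells were treated 24 hours with test compound at 50–500 μM, with DMSO as negative control. Cells were lysed on ice in RIPA buffer (pH 7.6) with protease and phosphatase inhibitors. Protein (30 µg/lane) was run on SDS-PAGE and blotted to PVDF, then blocked in 5% skim milk/TBST. Antibodies against Ac-α-tubulin (Lys40), α-tubulin, Ac-histone H3 (Lys9), H3, HDAC1, HDAC6 and GAPDH were applied overnight, followed by HRP secondary and ECL detection.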

[4] = biological target: HDAC4 (Homo sapiens, UniProt P56524); assay: Enzymatic HDAC fluorogenic assay, HDAC4; assay type: biochemical
HDAC4, sequence (P56524 627-1084 limits assumed): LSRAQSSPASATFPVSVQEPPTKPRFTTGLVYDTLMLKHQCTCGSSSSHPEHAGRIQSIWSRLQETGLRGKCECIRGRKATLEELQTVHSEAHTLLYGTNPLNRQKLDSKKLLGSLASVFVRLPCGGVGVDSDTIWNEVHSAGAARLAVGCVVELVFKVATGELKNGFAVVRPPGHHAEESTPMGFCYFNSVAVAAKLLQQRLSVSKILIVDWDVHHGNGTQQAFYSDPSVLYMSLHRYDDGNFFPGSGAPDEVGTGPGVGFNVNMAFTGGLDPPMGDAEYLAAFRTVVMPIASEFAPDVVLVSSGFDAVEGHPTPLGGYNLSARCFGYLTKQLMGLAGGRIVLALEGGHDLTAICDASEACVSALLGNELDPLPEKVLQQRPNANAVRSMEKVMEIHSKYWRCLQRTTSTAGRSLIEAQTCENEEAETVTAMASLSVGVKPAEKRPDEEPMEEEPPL

[5] = biological target: HDAC2 (Homo sapiens, UniProt Q92769); assay: Enzymatic HDAC fluorogenic assay, HDAC2; assay type: biochemical
HDAC2, sequence (Q92769 whole entry): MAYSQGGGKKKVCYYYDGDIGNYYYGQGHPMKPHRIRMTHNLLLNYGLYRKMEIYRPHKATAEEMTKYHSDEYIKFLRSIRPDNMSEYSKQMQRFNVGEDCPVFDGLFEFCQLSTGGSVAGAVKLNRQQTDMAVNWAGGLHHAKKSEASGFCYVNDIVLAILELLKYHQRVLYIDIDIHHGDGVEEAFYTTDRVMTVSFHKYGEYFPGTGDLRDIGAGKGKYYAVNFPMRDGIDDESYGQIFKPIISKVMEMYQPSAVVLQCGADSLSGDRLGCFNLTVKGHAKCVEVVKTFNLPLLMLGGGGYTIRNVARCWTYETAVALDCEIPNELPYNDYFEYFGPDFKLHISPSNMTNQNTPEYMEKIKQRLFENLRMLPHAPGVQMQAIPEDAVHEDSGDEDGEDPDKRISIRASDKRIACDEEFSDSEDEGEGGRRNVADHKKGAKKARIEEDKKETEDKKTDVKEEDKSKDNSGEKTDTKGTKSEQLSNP

[6] = biological target: T1, HDAC6 (Homo sapiens, UniProt Q9UBN7); assay: Enzymatic HDAC fluorogenic assay, HDAC6; assay type: biochemical
T1 sequence (Q9UBN7 1-1215): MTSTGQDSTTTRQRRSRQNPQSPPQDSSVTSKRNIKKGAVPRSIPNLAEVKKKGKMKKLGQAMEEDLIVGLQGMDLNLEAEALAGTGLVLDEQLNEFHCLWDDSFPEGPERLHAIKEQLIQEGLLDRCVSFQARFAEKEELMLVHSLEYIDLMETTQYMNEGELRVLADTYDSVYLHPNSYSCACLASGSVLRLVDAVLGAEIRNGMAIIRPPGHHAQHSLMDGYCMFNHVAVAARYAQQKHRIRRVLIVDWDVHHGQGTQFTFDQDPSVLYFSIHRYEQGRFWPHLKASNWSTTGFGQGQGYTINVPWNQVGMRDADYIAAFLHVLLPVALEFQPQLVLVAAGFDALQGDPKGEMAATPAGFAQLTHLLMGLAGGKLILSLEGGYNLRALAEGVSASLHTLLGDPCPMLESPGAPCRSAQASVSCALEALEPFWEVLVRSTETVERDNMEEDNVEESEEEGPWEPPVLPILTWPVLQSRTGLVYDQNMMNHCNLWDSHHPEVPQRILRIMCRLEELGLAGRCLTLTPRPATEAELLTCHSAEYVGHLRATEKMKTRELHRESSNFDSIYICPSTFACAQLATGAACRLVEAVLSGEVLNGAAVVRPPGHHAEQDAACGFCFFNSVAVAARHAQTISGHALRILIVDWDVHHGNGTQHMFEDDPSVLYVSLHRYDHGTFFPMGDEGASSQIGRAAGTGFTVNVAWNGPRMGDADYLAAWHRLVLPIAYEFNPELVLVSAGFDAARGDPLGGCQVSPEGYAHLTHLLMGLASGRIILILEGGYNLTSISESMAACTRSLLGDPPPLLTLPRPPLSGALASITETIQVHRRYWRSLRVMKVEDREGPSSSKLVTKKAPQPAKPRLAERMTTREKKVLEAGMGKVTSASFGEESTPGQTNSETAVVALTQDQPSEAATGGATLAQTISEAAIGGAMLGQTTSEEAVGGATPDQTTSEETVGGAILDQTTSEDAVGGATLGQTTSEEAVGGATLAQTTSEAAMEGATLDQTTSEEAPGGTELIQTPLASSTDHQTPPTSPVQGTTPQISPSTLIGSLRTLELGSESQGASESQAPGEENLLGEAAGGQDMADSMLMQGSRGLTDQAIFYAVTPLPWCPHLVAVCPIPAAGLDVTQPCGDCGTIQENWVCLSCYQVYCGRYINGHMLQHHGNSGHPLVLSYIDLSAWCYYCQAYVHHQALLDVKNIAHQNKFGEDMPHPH

[7] = biological target: T2, HDAC11 (Homo sapiens, UniProt Q96DB2); assay: Enzymatic HDAC fluorogenic assay, HDAC11; assay type: biochemical
T2 sequence (Q96DB2 1-347): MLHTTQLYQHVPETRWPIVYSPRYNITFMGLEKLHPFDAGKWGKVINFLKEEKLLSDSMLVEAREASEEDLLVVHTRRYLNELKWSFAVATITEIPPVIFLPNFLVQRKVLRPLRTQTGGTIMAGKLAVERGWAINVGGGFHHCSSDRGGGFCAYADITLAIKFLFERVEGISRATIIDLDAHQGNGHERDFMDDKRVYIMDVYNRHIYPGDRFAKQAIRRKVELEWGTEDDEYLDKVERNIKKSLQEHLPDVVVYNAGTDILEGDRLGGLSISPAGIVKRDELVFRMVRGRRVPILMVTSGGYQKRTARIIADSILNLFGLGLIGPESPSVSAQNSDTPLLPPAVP

[8] = tested on: MDA-MB-231 cells; assay: Cell proliferation assay; assay type: cell-based, human; conditions: for impaired MDA-MB-231 cell growth: 3 days; for anti-proliferative activity (in words): 1, 2 and 3 days
[9] = biological target: HDAC1 (Homo sapiens, UniProt Q13547); assay: Enzymatic HDAC fluorogenic assay, HDAC1; assay type: biochemical
HDAC1, sequence (Q13547 whole entry): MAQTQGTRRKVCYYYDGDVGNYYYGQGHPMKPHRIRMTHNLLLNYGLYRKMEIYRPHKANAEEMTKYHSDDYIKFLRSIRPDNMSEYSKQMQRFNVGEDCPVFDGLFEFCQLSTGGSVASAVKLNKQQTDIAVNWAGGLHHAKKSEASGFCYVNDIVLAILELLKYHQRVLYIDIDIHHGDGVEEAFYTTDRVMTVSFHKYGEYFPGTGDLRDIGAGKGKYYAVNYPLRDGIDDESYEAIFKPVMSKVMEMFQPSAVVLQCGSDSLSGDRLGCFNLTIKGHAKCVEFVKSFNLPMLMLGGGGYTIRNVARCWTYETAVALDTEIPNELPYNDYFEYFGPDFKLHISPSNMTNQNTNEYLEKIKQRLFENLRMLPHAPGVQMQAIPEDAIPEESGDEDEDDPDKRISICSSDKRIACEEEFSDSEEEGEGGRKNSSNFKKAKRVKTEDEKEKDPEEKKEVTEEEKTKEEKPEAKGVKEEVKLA

HDAC3, sequence (O15379 whole entry): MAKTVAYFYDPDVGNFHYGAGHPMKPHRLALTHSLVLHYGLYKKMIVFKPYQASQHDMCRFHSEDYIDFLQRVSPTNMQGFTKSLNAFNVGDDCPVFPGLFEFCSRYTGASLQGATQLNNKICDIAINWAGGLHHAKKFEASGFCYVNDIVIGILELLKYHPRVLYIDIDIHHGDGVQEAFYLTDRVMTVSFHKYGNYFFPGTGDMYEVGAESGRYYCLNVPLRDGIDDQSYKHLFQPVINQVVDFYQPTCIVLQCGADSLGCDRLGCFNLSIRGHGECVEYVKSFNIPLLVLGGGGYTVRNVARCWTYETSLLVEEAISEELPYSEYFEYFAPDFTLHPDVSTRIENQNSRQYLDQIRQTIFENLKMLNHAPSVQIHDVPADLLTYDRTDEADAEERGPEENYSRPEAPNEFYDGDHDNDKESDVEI
HDAC3, sequence (Q9Y618 395-489 partner limits assumed): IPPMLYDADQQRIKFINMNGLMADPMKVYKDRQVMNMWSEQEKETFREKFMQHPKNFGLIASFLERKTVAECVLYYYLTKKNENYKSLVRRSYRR

Row | Compound | IC50 [1] | morphological changes in cells [2] | expression level of HDAC6 ([3]; 500 μM) | expression level of HDAC6 ([3]; 50 to 500 μM) | acetylation of α-tubulin ([3]; concentrations ranging from 300 to 500 μM) | acetylation of Histone H3 ([3]; up to 300 μM concentration) | IC50 [4] | inhibition of class IIa HDAC (in words) [4] | IC50 [5] | IC50 [6] | inhibition of class IIb HDAC (in words) [6] | IC50 [7] | inhibition of class IV HDAC (in words) [7] | impaired MDA-MB-231 cell growth ([8]; 500 μM) | impaired MDA-MB-231 cell growth ([8]; 1000 μM) | anti-proliferative activity (in words) ([8]; concentrations from 300 to 1000 μM) | anti-proliferative activity (in words) ([8]; up to 100 μM concentration) | IC50 [9] | inhibition of class IV HDAC11 (in words) ([7]; up to 100 μM concentration)
1 | O=C(CCCCCNC(=O)c1ccccc1O)Nc1ccccc1 [Compound 5, 2-Hydroxy-N-(6-oxo-6-(phenylamino)hexyl)benzamide] | 7.9 ± 2.57 µM | more elongated and spindle-shaped | significantly depleted the expression level of HDAC6 | decreased the expression level of HDAC6 in a dose-dependent manner | promoted the acetylation of α-tubulin | dose-dependently increased the acetylation of Histone H3 | > 100 µM | failed to inhibit | 27.3 ± 3.71 µM | > 100 µM | failed to inhibit | > 100 µM | failed to inhibit | 64% | 81% | mediocre dose- and time-dependent anti-proliferative activity | no anti-proliferative activity | 22.2 ± 2.69 µM | 
2 | O=C(CCCCCCC(=O)Nc1ccccc1)NO [SAHA, Vorinostat, reference compound] |  |  |  |  |  |  |  |  |  |  |  |  |  |  |  |  |  |  | no inhibition
